# Test results published in ChEMBL document CHEMBL5376013, “Design, synthesis and biological evaluation of novel morpholinopyrimidine-5-carbonitrile derivatives as dual PI3K/mTOR inhibitors” (RSC Med Chem, 2024).
# What was measured:
# Format in all cases: functional
# Settings in all cases: read-out: GI
# [1] = test system: OVCAR-5; assay: Antitumor activity against human OVCAR-5 cells assessed as growth inhibition at 10 uM relative to control
# Method in brief: (§1)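 After drug addition, plates were incubated 48 h at 37 °C under 5% CO2. Adherent cells were fixed with cold TCA (10% final, 60 min, 4 °C) and suspension cells with 16% final TCA. Staining used 0.4% SRB in 1% acetic acid, solubilized in 10 mM trizma, read at A515. Percent growth was calculated from time-zero, control and treated absorbances.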
# [2] = test system: SK-OV-3; assay: Antitumor activity against human SK-OV-3 cells assessed as growth inhibition at 10 uM relative to control
# Method in brief: (§2)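 Drug exposure 48 h at 37 °C, 5% CO2. Adherent cells fixed with cold TCA (10% final), suspension cells with TCA (16% final). Stained with 0.4% SRB in 1% acetic acid, dissolved in 10 mM Tris, A515. Growth relative to time-zero and untreated control.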
# [3] = test system: SF-295; assay: Antitumor activity against human SF-295 cells assessed as growth inhibition at 10 uM relative to control; method in brief: as §1
# [4] = test system: UACC-62; assay: Antitumor activity against human UACC-62 cells assessed as growth inhibition at 10 uM relative to control; method in brief: as §2
# [5] = test system: NCI-H226; assay: Antitumor activity against human NCI-H226 cells assessed as growth inhibition at 10 uM relative to control; method in brief: as §1
# [6] = test system: NCI/ADR-RES; assay: Antitumor activity against human NCI-ADR-RES cells assessed as growth inhibition at 10 uM relative to control; method in brief: as §1
# [7] = test system: SW-620; assay: Antitumor activity against human SW-620 cells assessed as growth inhibition at 10 uM relative to control; method in brief: as §2
# [8] = test system: IGROV-1; assay: Antitumor activity against human IGROV-1 cells assessed as growth inhibition at 10 uM relative to control; method in brief: as §1
# [9] = test system: SNB-19; assay: Antitumor activity against human SNB-19 cells assessed as growth inhibition at 10 uM relative to control; method in brief: as §2
# [10] = test system: SK-MEL-28; assay: Antitumor activity against human SK-MEL-28 cells assessed as growth inhibition at 10 uM relative to control; method in brief: as §2
# [11] = test system: U-251; assay: Antitumor activity against human U-251 cells assessed as growth inhibition at 10 uM relative to control; method in brief: as §2
# [12] = test system: A498; assay: Antitumor activity against human A498 cells assessed as growth inhibition at 10 uM relative to control; method in brief: as §1
# [13] = test system: RPMI-8226; assay: Antitumor activity against human RPMI-8226 cells assessed as growth inhibition at 10 uM relative to control; method in brief: as §1
# [14] = test system: HL-60; assay: Antitumor activity against human HL-60 cells assessed as growth inhibition at 10 uM relative to control; method in brief: as §1
# [15] = test system: UO-31; assay: Antitumor activity against human UO-31 cells assessed as growth inhibition at 10 uM relative to control; method in brief: as §2
# [16] = test system: SK-MEL-2; assay: Antitumor activity against human SK-MEL-2 cells assessed as growth inhibition at 10 uM relative to control; method in brief: as §1
# [17] = test system: SNB-75; assay: Antitumor activity against human SNB-75 cells assessed as growth inhibition at 10 uM relative to control; method in brief: as §2
# [18] = test system: Malme-3M; assay: Antitumor activity against human Malme-3M cells assessed as growth inhibition at 10 uM relative to control; method in brief: as §1
# [19] = test system: HT-29; assay: Antitumor activity against human HT-29 cells assessed as growth inhibition at 10 uM relative to control; method in brief: as §1
# [20] = test system: NCI-H460; assay: Antitumor activity against human NCI-H460 cells assessed as growth inhibition at 10 uM relative to control; method in brief: as §1
# [21] = test system: HCT-116; assay: Antitumor activity against human HCT-116 cells assessed as growth inhibition at 10 uM relative to control; method in brief: as §1
# [22] = test system: MDA-MB-435; assay: Antitumor activity against human MDA-MB-435 cells assessed as growth inhibition at 10 uM relative to control; method in brief: as §1
# [23] = test system: M14; assay: Antitumor activity against human M14 cells assessed as growth inhibition at 10 uM relative to control; method in brief: as §1
# [24] = test system: MDA-MB-231; assay: Antitumor activity against human MDA-MB-231 cells assessed as growth inhibition at 10 uM relative to control; method in brief: as §1
# [25] = test system: NCI-H522; assay: Antitumor activity against human NCI-H522 cells assessed as growth inhibition at 10 uM relative to control; method in brief: as §1
# [26] = test system: NCI-H322M; assay: Antitumor activity against human NCI-H322M cells assessed as growth inhibition at 10 uM relative to control; method in brief: as §1
# [27] = test system: RXF 393; assay: Antitumor activity against human RXF 393 cells assessed as growth inhibition at 10 uM relative to control; method in brief: as §1
# [28] = test system: SN12C; assay: Antitumor activity against human SN12C cells assessed as growth inhibition at 10 uM relative to control; method in brief: as §2
# [29] = test system: TK-10; assay: Antitumor activity against human TK-10 cells assessed as growth inhibition at 10 uM relative to control; method in brief: as §2
# [30] = test system: T47D; assay: Antitumor activity against human T47D cells assessed as growth inhibition at 10 uM relative to control; method in brief: as §2
# [31] = test system: NCI-H23; assay: Antitumor activity against human NCI-H23 cells assessed as growth inhibition at 10 uM relative to control; method in brief: as §1
# [32] = test system: CAKI-1; assay: Antitumor activity against human CAKI-1 cells assessed as growth inhibition at 10 uM relative to control; method in brief: as §1
# [33] = test system: SF-268; assay: Antitumor activity against human SF-268 cells assessed as growth inhibition at 10 uM relative to control; method in brief: as §1
# [34] = test system: COLO 205; assay: Antitumor activity against human COLO 205 cells assessed as growth inhibition at 10 uM relative to control; method in brief: as §1
# [35] = test system: HOP-62; assay: Antitumor activity against human HOP-62 cells assessed as growth inhibition at 10 uM relative to control; method in brief: as §1
# [36] = test system: 786-0; assay: Antitumor activity against human 786-0 cells assessed as growth inhibition at 10 uM relative to control; method in brief: as §1
# [37] = test system: Hs-578T; assay: Antitumor activity against human Hs-578T cells assessed as growth inhibition at 10 uM relative to control; method in brief: as §1
# [38] = test system: HOP-92; assay: Antitumor activity against human HOP-92 cells assessed as growth inhibition at 10 uM relative to control; method in brief: as §1
# [39] = test system: UACC-257; assay: Antitumor activity against human UACC-257 cells assessed as growth inhibition at 10 uM relative to control; method in brief: as §2
# [40] = test system: HCC 2998; assay: Antitumor activity against human HCC 2998 cells assessed as growth inhibition at 10 uM relative to control; method in brief: as §1
# [41] = test system: OVCAR-4; assay: Antitumor activity against human OVCAR-4 cells assessed as growth inhibition at 10 uM relative to control; method in brief: as §1
# [42] = test system: EKVX; assay: Antitumor activity against human EKVX cells assessed as growth inhibition at 10 uM relative to control; method in brief: as §1
# [43] = test system: KM12; assay: Antitumor activity against human KM12 cells assessed as growth inhibition at 10 uM relative to control; method in brief: as §1
# [44] = test system: SF-539; assay: Antitumor activity against human SF-539 cells assessed as growth inhibition at 10 uM relative to control; method in brief: as §1
# [45] = test system: SR; assay: Antitumor activity against human SR cells assessed as growth inhibition at 10 uM relative to control; method in brief: as §2
# [46] = test system: SK-MEL-5; assay: Antitumor activity against human SK-MEL-5 cells assessed as growth inhibition at 10 uM relative to control; method in brief: as §2
smiles,measurement,setting,value
CSc1nc(Cl)c(C#N)c(-c2ccc(Cl)cc2)n1,inhibition of growth at 10 µM,[1],< 1%
same,inhibition of growth at 10 µM,[2],< 1%
same,inhibition of growth at 10 µM,[3],< 1%
same,inhibition of growth at 10 µM,[4],25.6%
same,inhibition of growth at 10 µM,[5],< 1%
same,inhibition of growth at 10 µM,[6],< 1%
same,inhibition of growth at 10 µM,[7],< 1%
same,inhibition of growth at 10 µM,[8],< 1%
same,inhibition of growth at 10 µM,[9],< 1%
same,inhibition of growth at 10 µM,[10],< 1%
same,inhibition of growth at 10 µM,[11],< 1%
same,inhibition of growth at 10 µM,[12],< 1%
same,inhibition of growth at 10 µM,[13],< 1%
same,inhibition of growth at 10 µM,[14],< 1%
same,inhibition of growth at 10 µM,[15],< 1%
same,inhibition of growth at 10 µM,[16],< 1%
same,inhibition of growth at 10 µM,[17],26.8%
same,inhibition of growth at 10 µM,[18],< 1%
same,inhibition of growth at 10 µM,[19],< 1%
same,inhibition of growth at 10 µM,[20],< 1%
same,inhibition of growth at 10 µM,[21],< 1%
same,inhibition of growth at 10 µM,[22],< 1%
same,inhibition of growth at 10 µM,[23],< 1%
same,inhibition of growth at 10 µM,[24],< 1%
same,inhibition of growth at 10 µM,[25],< 1%
same,inhibition of growth at 10 µM,[26],< 1%
same,inhibition of growth at 10 µM,[27],< 1%
same,inhibition of growth at 10 µM,[28],< 1%
same,inhibition of growth at 10 µM,[29],< 1%
same,inhibition of growth at 10 µM,[30],< 1%
same,inhibition of growth at 10 µM,[31],< 1%
same,inhibition of growth at 10 µM,[32],< 1%
same,inhibition of growth at 10 µM,[33],< 1%
same,inhibition of growth at 10 µM,[34],< 1%
same,inhibition of growth at 10 µM,[35],< 1%
same,inhibition of growth at 10 µM,[36],< 1%
same,inhibition of growth at 10 µM,[37],< 1%
same,inhibition of growth at 10 µM,[38],< 1%
same,inhibition of growth at 10 µM,[39],< 1%
same,inhibition of growth at 10 µM,[40],< 1%
same,inhibition of growth at 10 µM,[41],< 1%
same,inhibition of growth at 10 µM,[42],< 1%
same,inhibition of growth at 10 µM,[43],< 1%
same,inhibition of growth at 10 µM,[44],< 1%
same,inhibition of growth at 10 µM,[45],58.5%
same,inhibition of growth at 10 µM,[46],< 1%
